# Measured values as given in ChEMBL document CHEMBL4689842, “EUbOPEN Chemogenomics Library wave 1” (2021).
# “And” between values parts separate entries of the source, which are not always exact repeats. Equal values may be shown once.
# Test system: Fibroblast
# Assay: Multiplex assay against human fibroblast
# Assay type: toxicity, cell-based
# Outline: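 On a CQ1 microscope at 37°C and 5% CO2, live cells were imaged after compound addition. They had been stained at seeding with Hoechst33342, BioTracker Green Microtubule Cytoskeleton Dye, MitoTracker Red and Annexin V Alexa Fluor 680. CellPathfinder machine-learning gating assigned cells to Hoechst high-intensity objects or normal cells, normal cells to healthy, pyknosed or fragmented nuclei, and pyknosed cells to mitotic or apoptotic. Tubulin, mitochondrial-mass and membrane-permeability phenotypes are per cents of healthy-nucleus cells.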
# [1] = 12 h, 1 µM, compound concentration 1 uM, replicate 1
# [2] = 12 h, 1 µM, compound concentration 1 uM, replicate 2
# [3] = 12 h, 10 µM, compound concentration 10 uM, replicate 1
# [4] = 12 h, 10 µM, compound concentration 10 uM, replicate 2
# [5] = 24 h, 1 µM, compound concentration 1 uM, replicate 1
# [6] = 24 h, 1 µM, compound concentration 1 uM, replicate 2
# [7] = 24 h, 10 µM, compound concentration 10 uM, replicate 1
# [8] = 24 h, 10 µM, compound concentration 10 uM, replicate 2
# [9] = 48 h, 1 µM, compound concentration 1 uM, replicate 1
# [10] = 48 h, 1 µM, compound concentration 1 uM, replicate 2
# [11] = 48 h, 10 µM, compound concentration 10 uM, replicate 1
# [12] = 48 h, 10 µM, compound concentration 10 uM, replicate 2
smiles,measurement,setting,value
CC(=O)O[C@H]1C(=O)[C@@]2(C)[C@H]([C@H](OC(=O)c3ccccc3)[C@]3(O)C[C@H](OC(=O)[C@H](O)[C@@H](NC(=O)c4ccccc4)c4ccccc4)C(C)=C1C3(C)C)[C@]1(OC(C)=O)CO[C@@H]1C[C@@H]2O [PACLITAXEL],Population Apoptotic (%),[1],55% and 76%
same,Population Fragmented Nuclei (%),[1],25% and 15%
same,Population Healthy Nuclei (%),[1],66% and 75%
same,Population Hoechst High Intensity Objects (%),[1],11% and 8%
same,Population Membrane Permeable-Phenotype (%),[1],5%
same,Population Mitochondria Different-Phenotype (%),[1],3% and 2%
same,Population Mitotic Cells (%),[1],45% and 23%
same,Population Normal (%),[1],88% and 91%
same,Population Pyknosed Nuclei (%),[1],8% and 9%
same,Population Tubulin-Different-Phenotype (%),[1],0%
same,Total Cell Count,[1],281 and 246
same,Population Fragmented Nuclei (%),[2],46% and 34%
same,Population Healthy Nuclei (%),[2],35% and 59%
same,Population Hoechst High Intensity Objects (%),[2],32% and 39%
same,Population Mitochondria Different-Phenotype (%),[2],10% and 15%
same,Population Mitotic Cells (%),[2],40% and 100%
same,Population Normal (%),[2],67% and 60%
same,Population Pyknosed Nuclei (%),[2],18% and 6%
same,Population Tubulin-Different-Phenotype (%),[2],10% and 26%
same,Total Cell Count,[2],80 and 73
same,Population Apoptotic (%),[3],81% [middle of 4 runs]
same,Population Fragmented Nuclei (%),[3],23% and 24%
same,Population Healthy Nuclei (%),[3],61% [middle of 4 runs]
same,Population Hoechst High Intensity Objects (%),[3],12% [middle of 4 runs]
same,Population Membrane Permeable-Phenotype (%),[3],5% and 3%
same,Population Mitochondria Different-Phenotype (%),[3],5% and 4% and 2%
same,Population Mitotic Cells (%),[3],26% [middle of 4 runs]
same,Population Normal (%),[3],88% and 90% and 79% and 87%
same,Population Pyknosed Nuclei (%),[3],14% and 21% and 11%
same,Total Cell Count,[3],304 [middle of 4 runs]
same,Population Fragmented Nuclei (%),[4],58% [middle of 4 runs]
same,Population Healthy Nuclei (%),[4],42% [middle of 4 runs]
same,Population Hoechst High Intensity Objects (%),[4],37% [middle of 4 runs]
same,Population Normal (%),[4],68% and 62% and 51% and 72%
same,Population Pyknosed Nuclei (%),[4],7% and 6% and 8%
same,Population Tubulin-Different-Phenotype (%),[4],9% [middle of 4 runs]
same,Total Cell Count,[4],93 and 80 and 115
same,Population Apoptotic (%),[5],48% and 38%
same,Population Fragmented Nuclei (%),[5],18% and 13%
same,Population Healthy Nuclei (%),[5],70% and 74%
same,Population Hoechst High Intensity Objects (%),[5],14% and 13%
same,Population Membrane Permeable-Phenotype (%),[5],5% and 4%
same,Population Mitotic Cells (%),[5],52% and 61%
same,Population Normal (%),[5],85% and 86%
same,Population Pyknosed Nuclei (%),[5],11%
same,Total Cell Count,[5],264 and 252
same,Population Fragmented Nuclei (%),[6],54% and 48%
same,Population Healthy Nuclei (%),[6],28% and 48%
same,Population Hoechst High Intensity Objects (%),[6],33% and 29%
same,Population Membrane Permeable-Phenotype (%),[6],13% and 11%
same,Population Mitochondria Different-Phenotype (%),[6],0% and 7%
same,Population Mitotic Cells (%),[6],44% and 100%
same,Population Normal (%),[6],66% and 70%
same,Total Cell Count,[6],80 and 77
same,Population Apoptotic (%),[7],71% [middle of 4 runs]
same,Population Fragmented Nuclei (%),[7],26% [middle of 4 runs]
same,Population Healthy Nuclei (%),[7],64% [middle of 4 runs]
same,Population Hoechst High Intensity Objects (%),[7],15% [middle of 4 runs]
same,Population Mitochondria Different-Phenotype (%),[7],2% and 0%
same,Population Normal (%),[7],85% and 87% and 84% and 75%
same,Population Pyknosed Nuclei (%),[7],16% and 15%
same,Total Cell Count,[7],291 and 285 and 333
same,Population Apoptotic (%),[8],44% [middle of 4 runs]
same,Population Fragmented Nuclei (%),[8],62% [middle of 4 runs]
same,Population Healthy Nuclei (%),[8],40% and 28% and 26%
same,Population Hoechst High Intensity Objects (%),[8],35% [middle of 4 runs]
same,Population Membrane Permeable-Phenotype (%),[8],17% [middle of 4 runs]
same,Population Normal (%),[8],68% and 64% and 53% and 72%
same,Population Pyknosed Nuclei (%),[8],11% [middle of 4 runs]
same,Total Cell Count,[8],93 [middle of 4 runs]
COc1cc2c(NC3CCN(C(C)C)CC3)nc(N3CCC(F)(F)CC3)nc2cc1OCCCN1CCCC1,Population Apoptotic (%),[1],70%
same,Population Fragmented Nuclei (%),[1],30%
same,Population Healthy Nuclei (%),[1],48%
same,Population Hoechst High Intensity Objects (%),[1],11%
same,Population Membrane Permeable-Phenotype (%),[1],16%
same,Population Mitochondria Different-Phenotype (%),[1],11%
same,Population Mitotic Cells (%),[1],29%
same,Population Normal (%),[1],88%
same,Population Pyknosed Nuclei (%),[1],21%
same,Population Tubulin-Different-Phenotype (%),[1],38%
same,Total Cell Count,[1],127
same,Population Apoptotic (%),[2],30%
same,Population Fragmented Nuclei (%),[2],20%
same,Population Healthy Nuclei (%),[2],67%
same,Population Hoechst High Intensity Objects (%),[2],5%
same,Population Membrane Permeable-Phenotype (%),[2],3%
same,Population Mitochondria Different-Phenotype (%),[2],22%
same,Population Mitotic Cells (%),[2],70%
same,Population Normal (%),[2],94%
same,Population Pyknosed Nuclei (%),[2],11%
same,Population Tubulin-Different-Phenotype (%),[2],19%
same,Total Cell Count,[2],105
same,Population Apoptotic (%),[3],61%
same,Population Fragmented Nuclei (%),[3],16%
same,Population Healthy Nuclei (%),[3],47%
same,Population Hoechst High Intensity Objects (%),[3],33%
same,Population Membrane Permeable-Phenotype (%),[3],10%
same,Population Mitochondria Different-Phenotype (%),[3],13%
same,Population Mitotic Cells (%),[3],38%
same,Population Normal (%),[3],66%
same,Population Pyknosed Nuclei (%),[3],35%
same,Population Tubulin-Different-Phenotype (%),[3],35%
same,Total Cell Count,[3],239
same,Population Apoptotic (%),[4],66%
same,Population Fragmented Nuclei (%),[4],11%
same,Population Healthy Nuclei (%),[4],76%
same,Population Hoechst High Intensity Objects (%),[4],8%
same,Population Membrane Permeable-Phenotype (%),[4],66%
same,Population Mitochondria Different-Phenotype (%),[4],97%
same,Population Mitotic Cells (%),[4],33%
same,Population Normal (%),[4],91%
same,Population Pyknosed Nuclei (%),[4],11%
same,Population Tubulin-Different-Phenotype (%),[4],97%
same,Total Cell Count,[4],89
same,Population Apoptotic (%),[5],65%
same,Population Fragmented Nuclei (%),[5],35%
same,Population Healthy Nuclei (%),[5],47%
same,Population Hoechst High Intensity Objects (%),[5],20%
same,Population Membrane Permeable-Phenotype (%),[5],15%
same,Population Mitochondria Different-Phenotype (%),[5],4%
same,Population Mitotic Cells (%),[5],34%
same,Population Normal (%),[5],79%
same,Population Pyknosed Nuclei (%),[5],17%
same,Population Tubulin-Different-Phenotype (%),[5],34%
same,Total Cell Count,[5],167
same,Population Apoptotic (%),[6],29%
same,Population Fragmented Nuclei (%),[6],14%
same,Population Healthy Nuclei (%),[6],68%
same,Population Hoechst High Intensity Objects (%),[6],8%
same,Population Membrane Permeable-Phenotype (%),[6],2%
same,Population Mitochondria Different-Phenotype (%),[6],7%
same,Population Mitotic Cells (%),[6],70%
same,Population Normal (%),[6],91%
same,Population Pyknosed Nuclei (%),[6],16%
same,Population Tubulin-Different-Phenotype (%),[6],12%
same,Total Cell Count,[6],113
same,Population Apoptotic (%),[7],63%
same,Population Fragmented Nuclei (%),[7],22%
same,Population Healthy Nuclei (%),[7],42%
same,Population Hoechst High Intensity Objects (%),[7],37%
same,Population Membrane Permeable-Phenotype (%),[7],4%
same,Population Mitochondria Different-Phenotype (%),[7],9%
same,Population Mitotic Cells (%),[7],36%
same,Population Normal (%),[7],62%
same,Population Pyknosed Nuclei (%),[7],35%
same,Population Tubulin-Different-Phenotype (%),[7],43%
same,Total Cell Count,[7],271
same,Population Apoptotic (%),[8],90%
same,Population Fragmented Nuclei (%),[8],18%
same,Population Healthy Nuclei (%),[8],59%
same,Population Hoechst High Intensity Objects (%),[8],7%
same,Population Membrane Permeable-Phenotype (%),[8],82%
same,Population Mitochondria Different-Phenotype (%),[8],100%
same,Population Mitotic Cells (%),[8],9%
same,Population Normal (%),[8],92%
same,Population Pyknosed Nuclei (%),[8],22%
same,Population Tubulin-Different-Phenotype (%),[8],96%
same,Total Cell Count,[8],112
same,Population Apoptotic (%),[9],52%
same,Population Fragmented Nuclei (%),[9],44%
same,Population Healthy Nuclei (%),[9],43%
same,Population Hoechst High Intensity Objects (%),[9],26%
same,Population Membrane Permeable-Phenotype (%),[9],12%
same,Population Mitochondria Different-Phenotype (%),[9],2%
same,Population Mitotic Cells (%),[9],47%
same,Population Normal (%),[9],73%
same,Population Pyknosed Nuclei (%),[9],12%
same,Population Tubulin-Different-Phenotype (%),[9],29%
same,Total Cell Count,[9],231
same,Population Apoptotic (%),[10],69%
same,Population Fragmented Nuclei (%),[10],47%
same,Population Healthy Nuclei (%),[10],44%
same,Population Hoechst High Intensity Objects (%),[10],34%
same,Population Membrane Permeable-Phenotype (%),[10],6%
same,Population Mitochondria Different-Phenotype (%),[10],0%
same,Population Mitotic Cells (%),[10],30%
same,Population Normal (%),[10],65%
same,Population Pyknosed Nuclei (%),[10],7%
same,Population Tubulin-Different-Phenotype (%),[10],20%
same,Total Cell Count,[10],249
same,Population Apoptotic (%),[11],37%
same,Population Fragmented Nuclei (%),[11],19%
same,Population Healthy Nuclei (%),[11],45%
same,Population Hoechst High Intensity Objects (%),[11],41%
same,Population Membrane Permeable-Phenotype (%),[11],6%
same,Population Mitochondria Different-Phenotype (%),[11],5%
same,Population Mitotic Cells (%),[11],62%
same,Population Normal (%),[11],58%
same,Population Pyknosed Nuclei (%),[11],35%
same,Population Tubulin-Different-Phenotype (%),[11],32%
same,Total Cell Count,[11],362
same,Population Apoptotic (%),[12],23%
same,Population Fragmented Nuclei (%),[12],22%
same,Population Hoechst High Intensity Objects (%),[12],47%
same,Population Membrane Permeable-Phenotype (%),[12],4%
same,Population Mitochondria Different-Phenotype (%),[12],0%
same,Population Mitotic Cells (%),[12],76%
same,Population Normal (%),[12],52%
same,Population Pyknosed Nuclei (%),[12],32%
same,Population Tubulin-Different-Phenotype (%),[12],34%
same,Total Cell Count,[12],426
